Here are results for 1 compound from article PMC4051287 (Molecular cancer therapeutics, 2014).

Square brackets hold non-standard residues; d marks the D form. Peptide text beside a SMILES is read from it. * marks the point of attachment. Dolaproine = CO[C@@H]([C@@H]1CCCN1)[C@@H](C)C(=O)O; Dil = CC[C@H](C)[C@H](NC)[C@@H](CC(=O)O)OC; X1 = C[C@@H](N*)[C@@H](O)c1ccccc1; NMeV = CN[C@H](C(=O)O)C(C)C

The conditions of data set [1]: cited from earlier work.
A further data set relates to Py230 tumors. The data set can be described thus: Therapeutic study, Py230 syngeneic tumors. It is filed as in vivo, mice. In outline:
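Tumors reach 5–7 mm diameter in 5–6 weeks. Test compound (MMAE conjugate) dosed at 0.2mg/kg MMAE, ~6.5 nanomoles of conjugate. Free MMAE and controls run alongside. Tumor volume followed.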

Turning to `CC[C@H](C)[C@@H]([C@@H](CC(=O)N1CCC[C@H]1[C@H](OC)[C@@H](C)C(=O)N[C@H](C)[C@@H](O)c1ccccc1)OC)N(C)C(=O)[C@@H](NC(=O)[C@@H](NC)C(C)C)C(C)C` [MMAE, Monomethylauristatin E] (H-[NMeV]V[Dil][Dolaproine]-X1), in data set [1], the maximum tolerated dose is 0.5 to 1.0 mg/kg. In the data set with Py230 tumors (Py230, MMAE at concentrations up to 0.6mg/kg), the “final tumor mass, dose finding” value is “Only the tumors treated at the highest dose had a reduction in final mass”. For the same compound, the “effect on tumor growth” value with Py230 tumors (Py230, immunocompetent mice, 0.2mg/kg MMAE) is listed as “no impact on tumor growth”.
